Experimental findings from ChEMBL document CHEMBL1141315, “Structures and radical-scavenging activities of phenolic constituents from the bark of Picea jezoensis var. jezoensis” (J Nat Prod, 2007) are described below.

Test [1] deals with Radical scavenging activity. The test can be described thus: Antioxidant activity assessed as DPPH radical scavenging activity. In kind it is functional. The essentials: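 Test sample in EtOH mixed with 0.1 M HOAc–NaOAc buffer (pH 5.5) and DPPH in EtOH (800 µM stock). Reacted 30 min at room temperature in microplate wells; absorbance read at 517 nm. Value reported as SC50 (50% scavenging concentration).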

The nature of test [2]: Antioxidant activity assessed as superoxide anion radical scavenging activity. In kind it is functional. The essentials:
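Superoxide generated by xanthine–xanthine oxidase in 0.05 M Na2CO3 (pH 10.2) with xanthine, EDTA, BSA and nitroblue tetrazolium (stocks 3 mM, 3 mM, 1.5 mg/mL, 0.75 mM); reaction started with xanthine oxidase (0.1 mg/mL stock). Incubated 20 min at 25 °C, stopped with CuCl2, absorbance at 560 nm; IC50 reported.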

As for `COc1cc([C@@H]2Oc3c(OC)cc(CCCO)cc3[C@H]2CO)ccc1O` [DIHYDRODEHYDRODICONIFERYL ALCOHOL], in test [1], the SC50 stood at 69.1 µM. Also, in test [2], the IC50 (commonly the concentration that inhibits the measured activity by half) was 344 µM.

Turning to `Oc1cc(O)c2c(c1)O[C@H](c1ccc(O)c(O)c1)[C@@H](O)C2` [CIANIDANOL], the SC50 in test [1] was found to be 11.4 µM. For the same molecule, in test [2], the IC50 stood at 2.31 µM.

As to `O=C(O)c1ccc(O)c(O)c1` [PROTOCATECHUIC ACID], the SC50 in test [1] came to 17.3 µM. The IC50 in test [2] stood at 3.31 µM.

Consider `O=C1c2c(O)cc(O)cc2O[C@H](c2ccc(O)c(O)c2)[C@H]1O` [(+)-TAXIFOLIN], for which the SC50 in test [1] came out at 10.4 µM. The IC50 in test [2] was 1.41 µM.

In the case of `O=Cc1ccc(O)c(O)c1` [PROTOCATECHUALDEHYDE], the SC50 in test [1] came out at 12.2 µM. In addition, the IC50 in test [2] was 25.3 µM.

Consider `Oc1cc(O)cc([C@H]2c3c(cc(O)c4c3O[C@H](c3ccc(O)c(O)c3)[C@@H](O)C4)O[C@@H]2c2ccc(O)c(O)c2)c1` [JEZONOCINOL B], for which the SC50 in test [1] was found to be 11.8 µM. In addition, the IC50 in test [2] was 1.8 µM.

For `COc1cc([C@H]2c3cc(O)c(OC)cc3C[C@@H](CO)[C@@H]2CO)ccc1O` [ISOLARICIRESINOL], in test [1], the SC50 was 13.7 µM. For the same molecule, the IC50 in test [2] worked out at 70.7 µM.

As to `O=C(O)c1cc(O)c(O)c(O)c1` [GALLIC ACID], the SC50 in test [1] came out at 8.08 µM. Moreover, in test [2], the IC50 stood at 0.53 µM.

As for `Oc1cc(O)cc([C@@H]2c3c(cc(O)c4c3O[C@H](c3ccc(O)c(O)c3)[C@@H](O)C4)O[C@H]2c2ccc(O)c(O)c2)c1` [JEZONOCINOL A], in test [1], the SC50 came out at 9.92 µM. In addition, the IC50 in test [2] is 2.03 µM.

Take `O=C(O)/C=C/c1ccc(O)cc1` [COUMARIC ACID]: in test [1], the SC50 was determined as 117 µM. In test [2], the IC50 amounted to 104 µM.

Turning to `O=C1C=C2O[C@H](c3ccc(O)c(O)c3)[C@@H](O)[C@@H]3c4c(O)cc(O)cc4[C@H](C23)[C@H](c2ccc(O)c(O)c2)C1` (stereo partly specified), in test [1], the SC50 amounted to 3.83 µM.
